Measurements taken from ChEMBL document CHEMBL2396613, “Anti-leishmanial evaluation of C2-aryl quinolines: mechanistic insight on bioenergetics and sterol biosynthetic pathway of Leishmania braziliensis” (Bioorg Med Chem, 2013).
The source made the active and inactive calls. The rule behind the calls is not given here.

Tests used:
Leishmania braziliensis [1] = assay: Antileishmanial activity against promastigotes of Leishmania (V.) braziliensis MHOM/CO/87/UA301 after 96 hrs by MTT assay; type: functional, organism-based; conditions: MHOM/CO/87/UA301, 96 h
[2] = Cytotoxicity against mouse BMDM after 96 hrs by MTT assay
In short: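 Host-cell MTT test on mouse bone-marrow-derived macrophages (L-929 conditioned medium): 5000 cells/well were exposed to 100, 200 and 300 μM. MTT was added, cells were lysed with acidic isopropanol and read at 570 nm.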

Leishmania braziliensis [3] = assay: Reduction of mitochondrial membrane potential in Leishmania (V.) braziliensis MHOM/CO/87/UA301 assessed as increase in fluorescence at 6 uM up to 1400 seconds using rhodamine 123 by spectrofluorimeter analysis; type: functional, organism-based
In short: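 Fluorescence (ex 488, em 530 nm) was followed in a spectrofluorimeter at 29 °C under continuous agitation. FCCP served as protonophore comparator.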

Leishmania braziliensis [4] = assay: Antileishmanial activity against amastigotes of Leishmania (V.) braziliensis MHOM/CO/87/UA301 infected in BMDM assessed as reduction of intracellular amastigotes after 96 hrs by Giemsa staining; type: functional, organism-based; conditions: MHOM/CO/87/UA301, BMDM
In short: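 Mouse bone-marrow macrophages, differentiated in L-929 conditioned medium, were mixed 1:10 with promastigotes in DMEM + 10% FBS. Co-cultures sat on glass coverslips for 18 h at 37 °C, 5% CO2. Medium was then replaced with compound-containing medium for 96 h. Cells were Giemsa-stained and counted. EC50 was based on the number of amastigotes per macrophage; triplicate.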

Leishmania braziliensis [5] = assay: Induction of acidocalcisomes alkalinization in Leishmania (V.) braziliensis MHOM/CO/87/UA301 at 6 uM up to 1200 seconds using acridine orange staining; type: functional, organism-based
In short: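 Promastigotes (10⁹ cells/mL), washed twice in KCl/Tris buffer, were loaded with 2 μM acridine orange for 5 min at 29 °C. Fluorescence (ex 488, em 530 nm) was recorded in a stirred cuvette at 29 °C.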

Leishmania braziliensis [6] = assay: Effect on sterol biosynthesis in Leishmania (V.) braziliensis MHOM/CO/87/UA301 assessed as exogenous cholesterol level at 6 uM (reference value: 13.6 +/- 0.51%)
Leishmania braziliensis [7] = assay: Effect on sterol biosynthesis in Leishmania (V.) braziliensis MHOM/CO/87/UA301 assessed as endogenous squalene level at 6 uM (reference value: 22.7 +/- 0.12%)
Leishmania braziliensis [8] = assay: Effect on sterol biosynthesis in Leishmania (V.) braziliensis MHOM/CO/87/UA301 assessed as endogenous 14-desmethyl 5-dehydroepisterol level at 6 uM (reference value: 63.7 +/- 1.02%)
[9] = Cytotoxicity against mouse BMDM at 20 to 100 uM after 96 hrs by MTT assay
Leishmania braziliensis [10] = assay: Induction of acidocalcisomes alkalinization in Leishmania (V.) braziliensis MHOM/CO/87/UA301 at 1 uM up to 1400 seconds using acridine orange staining; type: functional, organism-based

Q: With `Cc1cc(C)c2ccc(-c3ccccc3)nc2c1` as the molecule, how does the IC50 (Leishmania braziliensis [1]) read?
A: ≤ 50 µM

Q: What about the IC50 [2] of the same molecule?
A: ≤ 100 µM

Q: For `CCc1ccc2nc(-c3ccccc3)ccc2c1`, which IC50 (Leishmania braziliensis [1]) is on record?
A: ≤ 50 µM

Q: What about the Activity (Leishmania braziliensis [3]) of the same molecule?
A: Active

Q: What about the EC50 (Leishmania braziliensis [4]) of the same molecule?
A: 20 µM

Q: And the Activity (Leishmania braziliensis [5])?
A: Active

Q: What about the mass % of sterol at 6 µM (Leishmania braziliensis [6]) of the same molecule?
A: 12.3%

Q: And the IC50 [2]?
A: ≥ 200 µM

Q: What about the mass % of sterol at 6 µM (Leishmania braziliensis [7]) of the same molecule?
A: 64.3%

Q: And the mass % of sterol at 6 µM (Leishmania braziliensis [8])?
A: 23.4%

Q: And the Activity [9]?
A: Non-toxic

Q: With `CO[C@@H]1C[C@@H](C[C@H]2CC[C@H](C)[C@H]([C@@H](C)C(=O)O)O2)O[C@]2(O[C@](C)([C@H]3CC[C@@](C)([C@@H]4O[C@@H]([C@H]5O[C@@](O)(CO)[C@H](C)C[C@@H]5C)C[C@@H]4C)O3)C[C@H]2C)[C@@H]1C` as the molecule, how does the Activity (Leishmania braziliensis [10]) read?
A: Active

Q: With `Cc1ccc2nc(-c3ccc4c(c3)OCO4)ccc2c1` as the molecule, how does the IC50 (Leishmania braziliensis [1]) read?
A: ≥ 50 µM

Q: For `CCCCCCCCCCCCCCCCOP(=O)([O-])OCC[N+](C)(C)C` [MILTEFOSINE], which IC50 (Leishmania braziliensis [1]) is on record?
A: ≤ 50 µM

Q: And the IC50 [2]?
A: ≥ 200 µM

Q: Which IC50 (Leishmania braziliensis [1]) does the source give for `CCc1ccc2nc(-c3ccc4c(c3)OCO4)ccc2c1` here?
A: ≥ 50 µM

Q: What does the source list for `CCN(CC)CCCCCCNc1cc(OC)cc2c(C)ccnc12` [SITAMAQUINE]?
A: IC50 (Leishmania braziliensis [1]): ≤ 50 µM; IC50 [2]: ≤ 100 µM

Q: Which IC50 (Leishmania braziliensis [1]) does the source give for `Cc1cc(C)c2ccc(-c3ccc4c(c3)OCO4)nc2c1` here?
A: ≥ 50 µM

Q: Which IC50 (Leishmania braziliensis [1]) does the source give for `COc1ccc2nc(-c3ccc4c(c3)OCO4)ccc2c1` here?
A: ≥ 50 µM

Q: With `c1ccc2nc(-c3ccc4c(c3)OCO4)ccc2c1` as the molecule, how does the IC50 (Leishmania braziliensis [1]) read?
A: ≥ 50 µM
